Source: ChEMBL document CHEMBL1121529, “Synthesis of [82Br]bromperidol and preliminary tissue distribution studies in the rat” (J Med Chem, 1980)

What was measured:
Set-up in all cases: dose 0.2 mg/kg, route intravenous
Rattus norvegicus [1] = assay: Tested for the tissue distribution of Br activity at 120 min in lung following intravenous injection in rat at the dose of 0.2 mg/kg; format: ADME, organism-based; details: in vivo, 2 h
How it was run: (§1)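 Male Sprague-Dawley rats (300-320 g, fed ad libitum) anesthetized with sodium pentobarbital 45 mg/kg, then given an iv bolus into the jugular vein of 19-22 µCi (0.2 mg/kg) [82Br]bromperidol in propylene glycol-ethanol-water (40:20:40), pH 4. Rats serially sacrificed by cardiac puncture. Organs counted 100 s at ~12 000 cpm with decay correction. Values are % dose/g, mean and SD of three.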

Rattus norvegicus [2] = assay: Tested for the tissue distribution of Br activity at 60 min in blood following intravenous injection in rat at the dose of 0.2 mg/kg; format: ADME, organism-based; details: in vivo, 1 h; how it was run: as §1
Rattus norvegicus [3] = assay: Tested for the tissue distribution of Br activity at 120 min in liver following intravenous injection in rat at the dose of 0.2 mg/kg; format: ADME, organism-based; details: in vivo, 2 h; how it was run: as §1
Rattus norvegicus [4] = assay: Tested for the tissue distribution of Br activity at 60 min in kidney following intravenous injection in rat at the dose of 0.2 mg/kg; format: ADME, organism-based; details: in vivo, 1 h; how it was run: as §1
Rattus norvegicus [5] = assay: Tested for the tissue distribution of Br activity at 45 min in liver following intravenous injection in rat at the dose of 0.2 mg/kg; format: ADME, organism-based; details: in vivo, 0.75 h; how it was run: as §1
Rattus norvegicus [6] = assay: Tested for the tissue distribution of Br activity at 60 min in brain following intravenous injection in rat at the dose of 0.2 mg/kg; format: ADME, organism-based; details: in vivo, 1 h; how it was run: as §1
Rattus norvegicus [7] = assay: Tested for the tissue distribution of Br activity at 30 min in brain following intravenous injection in rat at the dose of 0.2 mg/kg; format: ADME, organism-based; details: in vivo, 0.5 h; how it was run: as §1
Rattus norvegicus [8] = assay: Tested for the tissue distribution of Br activity at 120 min in brain following intravenous injection in rat at the dose of 0.2 mg/kg; format: ADME, organism-based; details: in vivo, 2 h; how it was run: as §1
Rattus norvegicus [9] = assay: Tested for the tissue distribution of Br activity at 15 min in brain following intravenous injection in rat at the dose of 0.2 mg/kg; format: ADME, organism-based; details: in vivo, 0.25 h; how it was run: as §1
Rattus norvegicus [10] = assay: Tested for the tissue distribution of Br activity at 30 min in lung following intravenous injection in rat at the dose of 0.2 mg/kg; format: ADME, organism-based; details: in vivo, 0.5 h; how it was run: as §1
Rattus norvegicus [11] = assay: Tested for the tissue distribution of Br activity at 15 min in liver following intravenous injection in rat at the dose of 0.2 mg/kg; format: ADME, organism-based; details: in vivo, 0.25 h; how it was run: as §1
Rattus norvegicus [12] = assay: Tested for the tissue distribution of Br activity at 30 min in liver following intravenous injection in rat at the dose of 0.2 mg/kg; format: ADME, organism-based; details: in vivo, 0.5 h; how it was run: as §1
Rattus norvegicus [13] = assay: Tested for the tissue distribution of Br activity at 45 min in blood following intravenous injection in rat at the dose of 0.2 mg/kg; format: ADME, organism-based; details: in vivo, 0.75 h; how it was run: as §1
Rattus norvegicus [14] = assay: Tested for the tissue distribution of Br activity at 120 min in blood following intravenous injection in rat at the dose of 0.2 mg/kg; format: ADME, organism-based; details: in vivo, 2 h; how it was run: as §1
Rattus norvegicus [15] = assay: Tested for the tissue distribution of Br activity at 15 min in kidney following intravenous injection in rat at the dose of 0.2 mg/kg; format: ADME, organism-based; details: in vivo, 0.25 h; how it was run: as §1
Rattus norvegicus [16] = assay: Tested for the tissue distribution of Br activity at 120 min in kidney following intravenous injection in rat at the dose of 0.2 mg/kg; format: ADME, organism-based; details: in vivo, 2 h; how it was run: as §1
Rattus norvegicus [17] = assay: Tested for the tissue distribution of Br activity at 45 min in brain following intravenous injection in rat at the dose of 0.2 mg/kg; format: ADME, organism-based; details: in vivo, 0.75 h; how it was run: as §1
Rattus norvegicus [18] = assay: Tested for the tissue distribution of Br activity at 15 min in blood following intravenous injection in rat at the dose of 0.2 mg/kg; format: ADME, organism-based; details: in vivo, 0.25 h; how it was run: as §1
Rattus norvegicus [19] = assay: Tested for the tissue distribution of Br activity at 45 min in kidney following intravenous injection in rat at the dose of 0.2 mg/kg; format: ADME, organism-based; details: in vivo, 0.75 h; how it was run: as §1
Rattus norvegicus [20] = assay: Tested for the tissue distribution of Br activity at 30 min in blood following intravenous injection in rat at the dose of 0.2 mg/kg; format: ADME, organism-based; details: in vivo, 0.5 h; how it was run: as §1
Rattus norvegicus [21] = assay: Tested for the tissue distribution of Br activity at 45 min in lung following intravenous injection in rat at the dose of 0.2 mg/kg; format: ADME, organism-based; details: in vivo, 0.75 h; how it was run: as §1
Rattus norvegicus [22] = assay: Tested for the tissue distribution of Br activity at 60 min in lung following intravenous injection in rat at the dose of 0.2 mg/kg; format: ADME, organism-based; details: in vivo, 1 h; how it was run: as §1
Rattus norvegicus [23] = assay: Tested for the tissue distribution of Br activity at 15 min in lungs following intravenous injection in rat at the dose of 0.2 mg/kg; format: ADME, organism-based, Lung; details: in vivo, 0.25 h; how it was run: as §1
Rattus norvegicus [24] = assay: Tested for the tissue distribution of Br activity at 60 min in liver following intravenous injection in rat at the dose of 0.2 mg/kg; format: ADME, organism-based; details: in vivo, 1 h; how it was run: as §1
Rattus norvegicus [25] = assay: Tested for the tissue distribution of Br activity at 30 min in kidney following intravenous injection in rat at the dose of 0.2 mg/kg; format: ADME, organism-based; details: in vivo, 0.5 h; how it was run: as §1

Dose/g (Rattus norvegicus [1]): 1.23%
Dose/g (Rattus norvegicus [2]): 0.14%
Dose/g (Rattus norvegicus [3]): 1.44%
Dose/g (Rattus norvegicus [4]): 0.93%
Dose/g (Rattus norvegicus [5]): 1.7%
Dose/g (Rattus norvegicus [6]): 0.32%
Dose/g (Rattus norvegicus [7]): 0.41%
Dose/g (Rattus norvegicus [8]): 0.2%
Dose/g (Rattus norvegicus [9]): 0.58%
Dose/g (Rattus norvegicus [10]): 3.17%
Dose/g (Rattus norvegicus [11]): 1.53%
Dose/g (Rattus norvegicus [12]): 1.66%
Dose/g (Rattus norvegicus [13]): 0.14%
Dose/g (Rattus norvegicus [14]): 0.12%
Dose/g (Rattus norvegicus [15]): 1.63%
Dose/g (Rattus norvegicus [16]): 0.61%
Dose/g (Rattus norvegicus [17]): 0.41%
Dose/g (Rattus norvegicus [18]): 0.15%
Dose/g (Rattus norvegicus [19]): 1.03%
Dose/g (Rattus norvegicus [20]): 0.14%
Dose/g (Rattus norvegicus [21]): 2.75%
Dose/g (Rattus norvegicus [22]): 2.25%
Dose/g (Rattus norvegicus [23]): 5.07%
Dose/g (Rattus norvegicus [24]): 1.58%
Dose/g (Rattus norvegicus [25]): 1.2%
Compound: O=C(CCCN1CCC(O)(c2ccc(Br)cc2)CC1)c1ccc(F)cc1 [BROMPERIDOL]
